Measurements from different studies.
Compare with care: the assays were run in different laboratories.
Organism: Nakaseomyces glabratus
Read-out: microbial growth

| SMILES | technique | strain | time | notes | MIC |
| --- | --- | --- | --- | --- | --- |
| CCC(C#Cc1c(C)nc(N)nc1N)c1cc(OC)c(OC)c(OC)c1 (centres unmarked) | resazurin |  |  |  | 89 µg/mL |
| CCCCCCCCCCCCCCN1CCNCC1 | broth dilution | ATCC2001 | 48 h |  | 0.975 µg/mL |
| COc1cc(-c2ccc(C(C)(C)C)cc2)cc(C(C)C#Cc2c(C)nc(N)nc2N)c1 (centres unmarked) | resazurin |  |  |  | 207 µg/mL |
| Fc1ccc(C2(Cn3cncn3)CO2)c(F)c1 (centres unmarked) | broth dilution | ATCC2001 | 48 h |  | > 31.3 µg/mL |
| C[C@@H]1[C@H](O)[C@@H](C)/C=C/C=C/C=C/C=C/C=C/C=C/C=C/[C@H](O[C@@H]2O[C@H](C)[C@@H](O)[C@H](N)[C@@H]2O)C[C@@H]2O[C@](O)(C[C@@H](O)C[C@@H](O)[C@H](O)CC[C@@H](O)C[C@@H](O)CC(=O)O[C@H]1C)C[C@H](O)[C@H]2C(=O)O | broth dilution | ATCC90030 |  |  | 0.63 µg/mL |
| OC(Cn1cncn1)(Cn1cncn1)c1ccc(F)cc1F |  |  |  | clinical isolate | 4 µg/mL |
| CCCCCCCCCCN1CCNCC1 | broth dilution | ATCC2001 | 48 h |  | 7.8 µg/mL |
| C[C@@H]1[C@H](O)[C@@H](C)/C=C/C=C/C=C/C=C/C=C/C=C/C=C/[C@H](O[C@@H]2O[C@H](C)[C@@H](O)[C@H](N)[C@@H]2O)C[C@@H]2O[C@](O)(C[C@@H](O)C[C@@H](O)[C@H](O)CC[C@@H](O)C[C@@H](O)CC(=O)O[C@H]1C)C[C@H](O)[C@H]2C(=O)O | broth dilution |  |  |  | 1.25 µg/mL |
| CCCCCOc1c(OC)cc(NC(C)CCCNC(=O)C(N)C(C)CC)c2nc(C(C)(C)C)ccc12 (centres unmarked) | broth dilution | ATCC90030 |  |  | > 20 µg/mL |
| OC(CNCCN1CCOCC1)(Cn1cncn1)c1ccc(F)cc1F (centres unmarked) | broth dilution | ATCC2001 | 48 h |  | 31.3 µg/mL |
| CCCCCCCCOc1c(OC)cc(NC(C)CCCNC(=O)C2CCCN2)c2nc(C(C)(C)C)ccc12 (centres unmarked) | broth dilution | ATCC90030 |  |  | 20 µg/mL |
| OC(Cn1cncn1)(Cn1cncn1)c1ccc(F)cc1F | broth dilution | MY1381 |  |  | 8 µg/mL |
| COc1cc(NC(C)CCCN)c2nc(C(C)(C)C)ccc2c1Oc1ccc(Cl)c(Cl)c1 (centres unmarked) | broth dilution | ATCC90030 |  |  | 20 µg/mL |
| C[C@@H]1[C@H](O)[C@@H](C)/C=C/C=C/C=C/C=C/C=C/C=C/C=C/[C@H](O[C@@H]2O[C@H](C)[C@@H](O)[C@H](N)[C@@H]2O)C[C@@H]2O[C@](O)(C[C@@H](O)C[C@@H](O)[C@H](O)CC[C@@H](O)C[C@@H](O)CC(=O)O[C@H]1C)C[C@H](O)[C@H]2C(=O)O |  | ATCC90030 |  |  | 0.68 µM |
